Legend:
Mus musculus [1] = test: Compound was tested for anticonvulsant activity after intraperitoneal injection into mice by using MES screen test after 1 hr; assay type: functional; conditions: ip
Procedure, shortened: (§1)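 Quantitative intraperitoneal mouse testing in the MES, scPTZ or rotorod neurotoxicity screens at the peak time given for each compound (0.25–2 h). ED50 or TD50 reported in mg/kg with 95% CI and slope (SE).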

Rattus norvegicus [2] = test: Compound was tested for anticonvulsant activity after Oral Administration into Rats by using MES screen test after 4h,dose 50 mg/kg; number of rats out of four which were protected; assay type: functional
Procedure, shortened: (§2)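 Rats received the compound orally. […] Rats were tested in the MES screen at 0.25, 0.5, 1, 2 and 4 h. Each value is the number of rats protected out of 4. The test followed NINDS procedures.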

Mus musculus [3] = test: Anticonvulsant activity after intraperitoneal injection into mice measured in a maximal electroshock scree (MES) screen; assay type: functional
Mus musculus [4] = test: Toxicity after intraperitoneal injection into mice by using toxicity screen test after 0.5 hr; assay type: organism-based; conditions: in vivo, ip
Procedure, shortened: (§3)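 Mice injected intraperitoneally at 30, 100 and 300 mg/kg and examined 0.5 and 4 h afterwards. Each entry is the minimum dose giving activity (MES protection, scPTZ protection, or rotorod failure for neurotoxicity) in half or more of the mice. Activity is called absent if nothing occurs at 300 mg/kg.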

Rattus norvegicus [5] = test: Compound was tested for anticonvulsant activity after Oral Administration into Rats by using MES screen test after 2h,dose 50 mg/kg; number of rats out of four which were protected; assay type: functional; procedure, shortened: as §2
[6] = Compound was tested for toxicity after intraperitoneal injection into mice by using neurotoxicity screen test after 1 hr; assay type: organism-based; conditions: mouse, in vivo, ip; procedure, shortened: as §1
Rattus norvegicus [7] = test: Compound was tested for anticonvulsant activity after Oral Administration into Rats by using MES screen test after 0.5h,dose 50 mg/kg; number of rats out of four which were protected; assay type: functional; procedure, shortened: as §2
Mus musculus [8] = test: Anticonvulsant activity after intraperitoneal injection into mice by using MES screen test after 0.5 hr; assay type: functional
Rattus norvegicus [9] = test: Compound was tested for anticonvulsant activity after Oral Administration into Rats by using MES screen test after 1h,dose 50 mg/kg; number of rats out of four which were protected; assay type: functional; procedure, shortened: as §2
Mus musculus [10] = test: Compound was tested for toxicity after intraperitoneal injection into mice by using toxicity screen test after 4 hr; assay type: organism-based; conditions: in vivo, ip; procedure, shortened: as §3
Mus musculus [11] = test: Compound was tested for anticonvulsant activity after intraperitoneal injection into mice by using scPTZ screen test after 1 hr; assay type: functional; conditions: ip; procedure, shortened: as §1
Rattus norvegicus [12] = test: Compound was tested for anticonvulsant activity after Oral Administration into Rats by using MES screen test after 0.25h,dose 50 mg/kg; number of rats out of four which were protected; assay type: functional; procedure, shortened: as §2
Rattus norvegicus [13] = test: Compound was tested for anticonvulsant activity after Oral Administration into Rats by using MES screen test after 0.25h,dose 30 mg/kg; No activity was demonstarted; assay type: functional, organism-based; design: dose 30 mg/kg; procedure, shortened: as §2
Rattus norvegicus [14] = test: Compound was tested for anticonvulsant activity after Oral Administration into rat by using MES screen test after 2 hr; assay type: functional
Procedure, shortened: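 Rats dosed orally, typically at 50 mg/kg first, then mostly 12.5 mg/kg (some compounds at 30 mg/kg), and tested by maximal electroshock. Four rats per compound, scored at 0.25, 0.5, 1, 2 and 4 h as the number of rats protected out of 4.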

Rattus norvegicus [15] = test: Compound was tested for anticonvulsant activity after Oral Administration into Rats by using MES screen test after 4h,dose 30 mg/kg; number of rats out of four which were protected; assay type: functional; procedure, shortened: as §2
Rattus norvegicus [16] = test: Compound was tested for anticonvulsant activity after Oral Administration into Rats by using MES screen test after 1h,dose 30 mg/kg; number of rats out of four which were protected; assay type: functional; procedure, shortened: as §2
Rattus norvegicus [17] = test: Compound was tested for anticonvulsant activity after Oral Administration into Rats by using MES screen test after 2h,dose 30 mg/kg; number of rats out of four which were protected; assay type: functional; procedure, shortened: as §2
Mus musculus [18] = test: Anticonvulsant activity after intraperitoneal injection into mice by using scPTZ screen after 0.5 hr; assay type: functional
Rattus norvegicus [19] = test: Compound was tested for anticonvulsant activity after Oral Administration into Rats by using MES screen test after 0.5h,dose 30 mg/kg; number of rats out of four which were protected; assay type: functional; procedure, shortened: as §2
[20] = Compound was tested for toxicity after oral administration in rat by using neurotoxicity screen test after 0.25-24 hr; assay type: organism-based; conditions: in vivo
Procedure, shortened: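 Rat neurotoxicity after oral dosing, observed at 0.25, 0.5, 1, 2, 4, 6, 8 and 24 h (8 h omitted for one compound).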

[21] = Compound was tested for toxicity after intraperitoneal injection into mice by using neurotoxicity screen test after 2 hr; assay type: organism-based; conditions: mouse, in vivo, ip; procedure, shortened: as §1
[22] = Partition coefficient (logP); assay type: physicochemical; conditions: octanol/water
Procedure, shortened: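 Partition between 1-octanol and buffer at pH 7.4, with solutions prepared in 1-octanol before buffer is added. Quantified by UV, using λmax and ε values measured in 1-octanol.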

Rattus norvegicus [23] = test: Compound was tested for anticonvulsant activity after Oral Administration into Rats by using MES screen test after 0.25h,dose 50 mg/kg; No activity was demonstarted; assay type: functional, organism-based; design: dose 50 mg/kg; procedure, shortened: as §2
[24] = Protection index = TD50/ED50; assay type: ADME; conditions: read-out: PI
Rattus norvegicus [25] = test: Compound was tested for anticonvulsant activity after Oral Administration into Rats by using MES screen test after 2h,dose 12.5 mg/kg; number of rats out of four which were protected; assay type: functional; procedure, shortened: as §2
Rattus norvegicus [26] = test: Compound was tested for anticonvulsant activity after Oral Administration into Rats by using MES screen test after 1h,dose 12.5 mg/kg; number of rats out of four which were protected; assay type: functional; procedure, shortened: as §2
[27] = Protection index = TD50/ED50 (MES); conditions: mouse, in vivo; read-out: PI
Rattus norvegicus [28] = test: Compound was tested for anticonvulsant activity after Oral Administration into Rats by using MES screen test after 4h,dose 12.5 mg/kg; number of rats out of four which were protected; assay type: functional; procedure, shortened: as §2
Rattus norvegicus [29] = test: Compound was tested for anticonvulsant activity after Oral Administration into Rats by using MES screen test after 0.25h,dose 12.5 mg/kg; No activity was demonstarted; assay type: functional, organism-based; design: dose 12.5 mg/kg; procedure, shortened: as §2
Rattus norvegicus [30] = test: Anticonvulsant activity after oral administration into rats; assay type: functional; design: concentration or dose not given beside the values
Rattus norvegicus [31] = test: Compound was tested for anticonvulsant activity after Oral Administration into Rats by using MES screen test after 1h,dose 12.5 mg/kg; No activity was demonstarted; assay type: functional, organism-based; design: dose 12.5 mg/kg; procedure, shortened: as §2
Rattus norvegicus [32] = test: Compound was tested for anticonvulsant activity after Oral Administration into Rats by using MES screen test after 0.5h,dose 12.5 mg/kg; No activity was demonstarted; assay type: functional, organism-based; design: dose 12.5 mg/kg; procedure, shortened: as §2
Rattus norvegicus [33] = test: Compound was tested for anticonvulsant activity after Oral Administration into Rats by using MES screen test after 4h,dose 12.5 mg/kg; No activity was demonstarted; assay type: functional, organism-based; design: dose 12.5 mg/kg; procedure, shortened: as §2
Mus musculus [34] = test: Anticonvulsant activity after intraperitoneal injection into mice by using scPTZ screen test after 4 hr; assay type: functional
Rattus norvegicus [35] = test: Compound was tested for anticonvulsant activity after Oral Administration into Rats by using MES screen test after 0.25h,dose 30 mg/kg; number of rats out of four which were protected; assay type: functional; procedure, shortened: as §2

| Compound | ED50 (Mus musculus [1]) [mg/kg] | Activity (Rattus norvegicus [2]) | Dose (Mus musculus [3]) [mg/kg] | Dose (Mus musculus [4]) [mg/kg] | Activity (Rattus norvegicus [5]) | TD50 at 1 h [6] [mg/kg] | Activity (Rattus norvegicus [7]) | Dose (Mus musculus [8]) [mg/kg] | Activity (Rattus norvegicus [9]) | Dose (Mus musculus [10]) [mg/kg] | ED50 (Mus musculus [11]) [mg/kg] | Activity (Rattus norvegicus [12]) | ED50 (Rattus norvegicus [14]) [mg/kg] | Dose (Mus musculus [18]) [mg/kg] | TD50 [20] [mg/kg] | Activity (Rattus norvegicus [25]) | Activity (Rattus norvegicus [29]) | also measured |
| --- | --- | --- | --- | --- | --- | --- | --- | --- | --- | --- | --- | --- | --- | --- | --- | --- | --- | --- |
| NC(=O)N/N=C/c1ccc(Oc2ccc(F)cc2Cl)cc1 | 13.1 | 4 | 30 | 100 | 4 | 62.5 | 4 | 30 | 4 | 300 | > 68 | 4 | – | – | – | – | – | – |
| CC/C(=N/NC(N)=O)c1ccc(Oc2ccc(Cl)cc2)cc1 | – | – | – | 300 | – | – | – | 30 | – | 100 | – | – | 2.89 | 300 | > 500 | – | – | Activity (Rattus norvegicus [13]): No activity; Activity (Rattus norvegicus [15]): 4; Activity (Rattus norvegicus [16]): 4; Activity (Rattus norvegicus [17]): 4; Activity (Rattus norvegicus [19]): 1; TD50 at 2 h [21]: < 100 mg/kg |
| NC(=O)N/N=C/c1ccc(Oc2ccccc2)cc1 | – | 4 | 300 | – | 4 | – | 3 | 100 | 4 | – | – | – | – | – | – | – | – | logP [22]: 2.66; Activity (Rattus norvegicus [23]): No activity |
| Cc1ccc(Oc2ccc(/C=N/NC(N)=O)cc2)cc1 | 14.7 | 4 | 100 | – | 4 | – | 4 | 30 | 4 | – | 88.6 | 3 | 3.43 | – | > 500 | – | – | selectivity ratio [24]: 2.3; TD50 at 2 h [21]: 204 mg/kg |
| C/C(=N/NC(N)=O)c1ccc(Oc2ccc(C)cc2)cc1 | 5.62 | – | 100 | – | – | 57.9 | – | 30 | – | – | 18.7 | – | – | 30 | – | 4 | No activity | selectivity ratio [24]: 3.09; Activity (Rattus norvegicus [26]): 2; selectivity ratio [27]: 10.3; Activity (Rattus norvegicus [28]): 4; Activity (Rattus norvegicus [30]): 1 |
| NC(=O)N/N=C/c1ccc(Oc2ccc(F)cc2)cc1 | 12.9 | 4 | 100 | – | 4 | 108 | 4 | 30 | 4 | – | > 54 | 2 | – | – | > 500 | – | – | logP [22]: 1.91 |
| CCCCc1ccc(Oc2ccc(/C=N/NC(N)=O)cc2)cc1 | – | – | 100 | – | – | – | – | 300 | – | 300 | – | – | – | – | – | 1 | No activity | Activity (Rattus norvegicus [31]): No activity; Activity (Rattus norvegicus [32]): No activity; Activity (Rattus norvegicus [28]): 2 |
| Cc1cc(C)cc(Oc2ccc(/C=N/NC(N)=O)cc2)c1 | – | – | 300 | – | – | – | – | 30 | – | – | – | – | – | 300 | – | 2 | No activity | Activity (Rattus norvegicus [33]): No activity; Activity (Rattus norvegicus [26]): 3; Activity (Rattus norvegicus [30]): 4 |
| C/C(=N/NC(N)=O)c1ccc(Sc2ccc(F)cc2)cc1 | – | – | 30 | 300 | – | – | – | 100 | – | 300 | – | – | 9.11 | – | – | – | – | Dose (Mus musculus [34]): 300 mg/kg; Activity (Rattus norvegicus [15]): 4; Activity (Rattus norvegicus [35]): 3; Activity (Rattus norvegicus [16]): 4; Activity (Rattus norvegicus [17]): 4; Activity (Rattus norvegicus [19]): 4 |
